{"source": "paper PMC12215001", "about": "(Scientific Reports, 2025)", "key": {"N/P(14) cells [1]": {"tested_on": "N/P(14) cells", "experiment": "Western blot analysis", "type": "cell-based", "summary_of_the_method": "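N/P(14) cells were treated two ways: a concentration series for 24–48 h, or 10 µM for 6–48 h. Lysis was in SDS buffer, followed by SDS-PAGE and PVDF blotting. Probes: caspases, PARP, a CK2 substrate consensus (pS/pT)DXE antibody, and phospho-Akt (S129)/Akt and phospho-XRCC1. Bands were normalized to GAPDH as fold of control. Mean±S.D., n = 3, one-way ANOVA with Dunnett.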"}, "NTUB1 cells": {"tested_on": "NTUB1 cells", "experiment": "SRB assay, cell growth inhibition", "type": "cell-based", "conditions": "48 h", "summary_of_the_method": "(§1)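 Cell lines: NTUB1 and N/P(14) in RPMI 1640, J82 in EMEM, and J82R (J82 adapted stepwise to 10 µM cisplatin); all in 10% FBS at 37 °C, 5% CO2, passage <10, mycoplasma-tested. SV-HUC-1 was grown in F12K. Cells were treated 48 h in 96-well plates, then TCA-fixed (10%) and stained with 0.4% SRB. After 1% acetic acid washes, dye was dissolved in 10 mM Tris base and read at 515 nm. GI50 = concentration giving 50% growth inhibition.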"}, "[2]": {"tested_on": "N/P(14) cells (cisplatin-resistant subline of NTUB1)", "experiment": "SRB assay, cell growth inhibition", "type": "cell-based", "summary_of_the_method": "as §1"}, "J82 cells": {"tested_on": "J82 cells", "experiment": "SRB assay, cell growth inhibition", "type": "cell-based", "conditions": "48 h", "summary_of_the_method": "as §1"}, "[3]": {"tested_on": "J82R cells (cisplatin-resistant subline of J82)", "experiment": "SRB assay, cell growth inhibition", "type": "cell-based", "conditions": "48 h", "summary_of_the_method": "as §1"}, "[4]": {"tested_on": "SV-HUC-1 cells (normal uroepithelial)", "experiment": "SRB assay, cell growth inhibition", "type": "cell-based", "conditions": "SV-HUC1, 48 h", "summary_of_the_method": "as §1"}, "CK2α": {"target": "CK2α (Homo sapiens, UniProt P68400)", "sequence (P68400 whole entry)": "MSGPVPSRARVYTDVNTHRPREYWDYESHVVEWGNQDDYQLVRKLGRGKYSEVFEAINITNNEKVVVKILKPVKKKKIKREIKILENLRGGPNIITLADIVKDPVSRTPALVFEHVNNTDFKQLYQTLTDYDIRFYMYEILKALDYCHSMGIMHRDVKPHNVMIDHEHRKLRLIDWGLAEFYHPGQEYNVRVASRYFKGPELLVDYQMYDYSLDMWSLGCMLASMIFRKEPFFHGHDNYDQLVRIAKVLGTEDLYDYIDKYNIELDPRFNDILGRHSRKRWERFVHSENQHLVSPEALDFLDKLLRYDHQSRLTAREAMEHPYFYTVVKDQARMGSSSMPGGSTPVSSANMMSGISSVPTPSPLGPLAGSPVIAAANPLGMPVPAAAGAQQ", "experiment": "In vitro CK2α kinase activity assay", "type": "biochemical", "conditions": "10-dose, threefold serial dilution starting at 100 µM, 10 µM ATP"}, "N/P(14) cells [5]": {"tested_on": "N/P(14) cells", "experiment": "SRB assay, combination index", "type": "cell-based", "conditions": "48 h, CI below one indicates synergism", "summary_of_the_method": "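N/P(14) cells got doxorubicin or mitomycin C, with or without test compound, for 48 h. Growth was measured by SRB staining: TCA fixation, 1% acetic acid wash, Tris solubilization, absorbance at 515 nm. Combination index was computed from the combined dose–effect data; CI < 1 taken as synergism.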"}, "N/P(14) cells [6]": {"tested_on": "N/P(14) cells", "experiment": "Cell cycle analysis, propidium iodide staining and flow cytometry", "type": "cell-based", "conditions": "24-48 h, time- and concentration-dependent"}, "N/P(14) cells [7]": {"tested_on": "N/P(14) cells", "experiment": "RT-qPCR and Western blot of base excision repair genes", "type": "cell-based", "conditions": "5 µM, 24 h (RT-qPCR)", "summary_of_the_method": "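For mRNA, cells got 5 µM test compound for 24 h. RNA was taken by TRIzol with 1-bromo-3-chloropropane phase separation and isopropanol precipitation, reverse-transcribed, then run by green-dye qPCR with gene-specific primers (n = 3, unpaired two-tailed t-test). Protein levels were read by western blot, with band densities normalized to GAPDH.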"}, "J82R cells": {"tested_on": "J82R cells", "experiment": "Western blot analysis", "type": "cell-based", "conditions": "24-48 h", "summary_of_the_method": "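J82R cells got the indicated test compound concentrations for 24–48 h. Proteins were extracted in SDS lysis buffer, run on SDS-PAGE, transferred to PVDF, and probed for caspase-3, -8, -9 and PARP. Band densities were normalized to GAPDH and expressed as fold of untreated control. Mean±S.D., n = 3–4, one-way ANOVA with Dunnett's test.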"}}}
{"smiles": "O=C(O)c1ccc2c(c1)nc(Nc1cccc(Cl)c1)c1ccncc12", "note": "[CX-4945, reference compound]", "values": [{"measurement": "PARP cleavage", "setting": "N/P(14) cells [1]; 24 h", "value": "increased"}, {"measurement": "phosphorylation of the downstream targets Akt and XRCC1", "setting": "N/P(14) cells [1]; 24 h, concentration-dependent", "value": "decreased"}]}
{"smiles": "N.N.[Cl][Pt][Cl]", "note": "[cisplatin, reference compound]", "values": [{"measurement": "GI50", "setting": "NTUB1 cells", "value": 7.89, "unit": "µM"}, {"measurement": "GI50", "setting": "[2]; N/P(14) cells, 48 h, SRB assay", "value": 47.4, "unit": "µM"}, {"measurement": "GI50", "setting": "J82 cells", "value": 2.58, "unit": "µM"}, {"measurement": "GI50", "setting": "[3]; J82R cells, SRB assay", "value": 9.47, "unit": "µM"}]}
{"smiles": "O=c1cc(-c2ccc(Oc3c(O)cc4oc(-c5ccc(O)cc5)cc(=O)c4c3O)cc2)oc2cc(O)cc(O)c12", "note": "[Hinokiflavone]", "values": [{"measurement": "GI50", "setting": "[2]; NTUB1, 48 h", "value": 1.48, "unit": "µM"}, {"measurement": "GI50", "setting": "[3]", "value": 0.98, "unit": "µM"}, {"measurement": "GI50", "setting": "[4]", "value": 4.09, "unit": "µM"}, {"measurement": "CK2α kinase activity", "setting": "CK2α", "value": "inhibited CK2α activity in a concentration-dependent manner"}, {"measurement": "combination index (CI)", "setting": "N/P(14) cells [5]; HNK with doxorubicin", "value": "below 1"}, {"measurement": "combination index (CI)", "setting": "N/P(14) cells [5]; HNK with mitomycin C", "value": "below 1"}, {"measurement": "cleavage of caspase-3, caspase-8, caspase-9, and PARP", "setting": "N/P(14) cells [1]; 24-48 h", "value": "enhanced"}, {"measurement": "phosphorylation of the CK2 substrate consensus sequence ((pS/pT)DXE)", "setting": "N/P(14) cells [1]; 24 h and 48 h, concentration-dependent", "value": "suppressed"}, {"measurement": "accumulation of cells in the sub-G1 phase", "setting": "N/P(14) cells [6]", "value": "significantly increased"}, {"measurement": "mRNA and protein levels of MUTYH, OGG1, and XRCC1", "setting": "N/P(14) cells [7]", "value": "reduced"}, {"measurement": "cleavage of caspase-3, caspase-8, caspase-9, and PARP", "setting": "J82R cells", "value": "enhanced"}]}
